Data reported in ChEMBL document CHEMBL3797075 (Bioorg Med Chem, 2016).
Activity calls are given as the source filed them. The rule behind the calls is not given here.

Legend:
[1] = target: T1, Steryl-sulfatase (Homo sapiens) (UniProt P08842); test: Inhibition of steroid sulfatase in human JEG-3 cells assessed as […]Estrone formation using [3H]E1S as substrate at 10 uM; type: cell-based
T1 sequence (whole entry): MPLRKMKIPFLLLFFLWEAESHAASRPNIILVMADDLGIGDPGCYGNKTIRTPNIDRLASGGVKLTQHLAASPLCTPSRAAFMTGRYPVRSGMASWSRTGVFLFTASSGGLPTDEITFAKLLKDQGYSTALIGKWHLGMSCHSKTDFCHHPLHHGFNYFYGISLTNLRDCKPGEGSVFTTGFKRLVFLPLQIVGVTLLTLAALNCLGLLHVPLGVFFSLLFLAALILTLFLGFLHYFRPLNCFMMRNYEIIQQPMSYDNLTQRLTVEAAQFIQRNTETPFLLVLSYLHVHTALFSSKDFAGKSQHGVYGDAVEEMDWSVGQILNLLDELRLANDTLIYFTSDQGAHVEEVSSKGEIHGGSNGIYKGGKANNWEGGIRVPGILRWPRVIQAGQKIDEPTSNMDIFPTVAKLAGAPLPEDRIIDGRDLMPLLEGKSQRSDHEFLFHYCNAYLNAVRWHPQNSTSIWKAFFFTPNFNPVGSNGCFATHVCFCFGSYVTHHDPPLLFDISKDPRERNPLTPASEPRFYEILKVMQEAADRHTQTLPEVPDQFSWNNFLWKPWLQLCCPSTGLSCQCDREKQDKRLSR
Method in brief: (§1)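 Intact JEG-3 monolayers were incubated for 20 h at 37 °C in serum-free EMEM with [³H]E₁S (5 pmol, 60 Ci/mmol), with or without inhibitor. Estrone was separated from E₁S by toluene partition, with [¹⁴C]estrone correcting for recovery. Counts were read by scintillation, and hydrolysed E₁S mass was derived from ³H counts and substrate specific activity. Values are triplicate means.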

[2] = target: T1, Steryl-sulfatase (Homo sapiens); test: Inhibition of steroid sulfatase (unknown origin) at 10 uM
Method in brief: (§2)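 STS source was lysate of human JEG-3 choriocarcinoma cells at 125 µg protein/mL. Substrate was [³H]E₁S adjusted to 20 µM with unlabelled E₁S. Inhibitor was added at a single 10 µM or at 0.5–20 µM, incubated for 1 h. Product was extracted into toluene, with [4-¹⁴C]E₁ correcting for losses. Values are % inhibition, triplicate mean.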

[3] = target: T1, Steryl-sulfatase (Homo sapiens); test: Inhibition of steroid sulfatase in human JEG-3 cells assessed as […]Estrone formation using [3H]E1S as substrate at 20 uM; type: cell-based; method in brief: as §1
Steryl-sulfatase = target: T2, Steryl-sulfatase (Homo sapiens, UniProt P08842); test: (§3) Inhibition of steroid sulfatase in human JEG-3 cells assessed as […]Estrone formation using [3H]E1S as substrate; type: cell-based; method in brief: as §1
T2 sequence (P08842 whole entry): T1 sequence (whole entry)

[4] = target: T1, Steryl-sulfatase (Homo sapiens); test: as §3; type: cell-based; method in brief: as §1
[5] = target: T1, Steryl-sulfatase (Homo sapiens); test: Inhibition of steroid sulfatase (unknown origin) at 20 uM; method in brief: as §2
[6] = target: T1, Steryl-sulfatase (Homo sapiens); test: Inhibition of steroid sulfatase (unknown origin); method in brief: as §2

Compound: NS(=O)(=O)Oc1ccc(NC(=O)C2CCCCC2)cc1
- inhibition [1]: 86.1%
- inhibition [2]: 55.7%
- inhibition [3]: 93.9%
- IC50 (Steryl-sulfatase): 421 nM
- inhibition [4]: Dose-dependent effect
- inhibition [5]: 72%
- inhibition [6]: Dose-dependent effect

Compound: CCS(=O)(=O)Oc1ccc(NC(=O)C2CCCCC2)cc1
- inhibition [2]: Active

Compound: CN(C)S(=O)(=O)Oc1ccc(NC(=O)C2CCCCC2)cc1
- inhibition [2]: Active

Compound: CNS(=O)(=O)Oc1ccc(NC(=O)C2CCCC2)cc1
- inhibition [2]: Active

Compound: Cc1ccc(S(=O)(=O)Oc2ccc(NC(=O)C3CCCCC3)cc2)cc1
- inhibition [2]: Active

Compound: CNS(=O)(=O)Oc1ccc(NC(=O)C2CCCCC2)cc1
- inhibition [2]: Active

Compound: Cc1ccc(S(=O)(=O)Oc2ccc(NC(=O)C3CCCC3)cc2)cc1
- inhibition [2]: Active
